Screening results deposited in PubChem BioAssay by The Scripps Research Institute Molecular Screening Center.
An excerpt weighted towards active compounds, which were near 1.9% of everything screened.
NPY2 pot ag: potentiators or agonists of human neuropeptide Y receptor Y2; P49146; cells expressing NPY-Y2, potentiator/agonist read-out; activation, % at 3.6 µM; 220,000 tested, 0.45% active; AID 1359; in the data active = activation above about 27%;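 note: cells stimulated with NPY near EC25 plus isoproterenol at EC100; 0% = vehicle plus submaximal agonist and 100% = vehicle plus saturating agonist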
NPY Y2 blocker: NPY-Y2 (human) receptor antagonism; NPY-Y2 expressing cells, antagonist mode; inhibition, % at 2.7 µM; 140,000 tested, 0.99% active;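 note: 0% = vehicle with agonist challenge and 100% = reference antagonist with challenge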
NPY1 pot ag: potentiators or agonists of human neuropeptide Y receptor Y1. P25929. NPY-Y1 expressing cells, potentiator/agonist activation. activation, % at 3.6 µM. 220,000 tested, 0.37% active. AID 1304; in the data active = activation above about 33%, passing the limit was not always enough;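 note: cells stimulated with NPY at EC10 then isoproterenol at EC100; 0% = low agonist plus stimulus and 100% = saturating agonist plus stimulus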
Target sequence (P25929 whole entry, looked up): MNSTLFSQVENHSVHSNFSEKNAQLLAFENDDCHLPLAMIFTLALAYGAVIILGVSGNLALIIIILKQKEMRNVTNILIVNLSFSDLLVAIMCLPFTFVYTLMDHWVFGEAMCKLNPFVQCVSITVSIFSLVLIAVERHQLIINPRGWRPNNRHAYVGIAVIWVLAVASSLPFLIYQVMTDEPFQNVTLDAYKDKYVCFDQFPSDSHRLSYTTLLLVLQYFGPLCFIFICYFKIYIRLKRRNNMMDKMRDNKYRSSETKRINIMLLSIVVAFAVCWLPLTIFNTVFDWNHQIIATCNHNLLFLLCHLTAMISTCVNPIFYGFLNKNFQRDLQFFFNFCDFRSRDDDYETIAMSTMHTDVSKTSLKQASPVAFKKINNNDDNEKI
NPY-Y1 antag: blocks the human neuropeptide Y Y1 receptor | P25929 | HEK293-CNG Y1 cells, membrane potential fluorescence; NPY at EC95, then isoproterenol | inhibition, % at 3.6 µM | 200,000 tested, 1% active;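 active = inhibition above the campaign mean inhibition of all tested compounds plus 3 SD, cut at about 20% in these data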;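 note: 0% = DMSO wells given NPY plus isoproterenol and 100% = isoproterenol alone without NPY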
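material = HEK293 cells with Y1 receptor plus CNG channel | also added = NPY 25 nM then isoproterenol 1 µM plus Ro 20-1724 25 µM | schedule = dye 3 h, compound 60 min room temperature, stimulation 45 min | measured by = membrane potential fluorescence | benchmarks = high control isoproterenol alone, low control NPY with isoproterenol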
NPY1 antag conf: human NPY-Y1 antagonism, confirmation; shares compounds with NPY-Y1 antag; HEK293-CNG NPY-Y1, membrane potential fluorescence, cAMP; NPY challenge against isoproterenol-raised cAMP; inhibition, % at 3.6 µM; 1,200 tested, 21% active; in the data active = inhibition above about 20%;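 note: 0% = vehicle with agonist plus stimulus and 100% = stimulus alone without agonist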
NPY-Y2 antag ct: antagonizes human NPY-Y2, counter-screen to NPY-Y1 antagonists. shares compounds with NPY-Y1 antag. HEK293 NPY-Y2 CNG membrane potential fluorescence, antagonism; cells given NPY, then isoproterenol. inhibition, % at 3.6 µM. 1,200 tested, 28% active;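 note: 0% = DMSO with agonist challenge and 100% = reference antagonist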
* marks the source's active call; other numbers are inactive results; / = not tested or not shown. Cut-off read from the data, not from the text of the source, unless noted: active = inhibition above about 17%; inactive = the rest.

SMILES | NPY2 pot ag | NPY Y2 blocker | NPY1 pot ag | NPY-Y1 antag | NPY1 antag conf | NPY-Y2 antag ct
C=CCN(C(=O)c1ccccn1)C(C(=O)NCc1ccccc1)c1ccccc1F (stereo not given) | -2 | / | -4 | 10 | / | /
O=C(NC(Cc1c[nH]c2ccccc12)C(=O)OCC(=O)c1cccc2ccccc12)c1cccs1 (stereo not given) | -7 | 8 | 0 | 1 | / | /
O=[N+]([O-])c1cccc(-c2nc(-c3cccs3)c(-c3cccs3)[nH]2)c1 | 25 | -4 | 32 | -7 | / | /
COc1cccc(-c2noc(C3CCCN(S(=O)(=O)c4cccc(Cl)c4C)C3)n2)c1 (stereo not given) | -5 | 6 | 2 | 30* | 11 | 13
Cc1cc(C(=O)CSc2nn3c(=O)c(C(C)(C)C)nnc3s2)c(C)n1C | -13 | / | -10 | 3 | / | /
COc1ccc(C(=O)Nc2ccccc2C(=O)NCc2ccco2)cc1OC | 3 | 3 | -6 | -2 | / | /
CCOC(=O)c1csc(N)c1-c1ccc([N+](=O)[O-])cc1 | -5 | / | 5 | / | / | /
COc1ccc(-c2nc3ccccc3n2Cc2ccccc2)cc1 | 2 | 7 | 2 | 5 | / | /
CC(=O)Nc1ccc(/C=N/NC(=O)CNC(=O)c2ccccc2)cc1 | 4 | / | 3 | -1 | / | /
O=C(NCCN1CCOCC1)c1ccccc1-c1ccccc1 | 1 | 6 | 12 | 0 | / | /
CC1=Nc2nc(N3CCCCC3)c(C#N)c3c4c(nc(c23)N1)N(c1ccc(C(C)C)cc1)C(=O)C4 | 11 | -3 | 0 | -4 | / | /
CCOC(=O)c1cc(-c2ccc(C#N)cc2)nc2c1c(C)nn2CCC#N | 4 | 3 | -21 | 2 | / | /
Cc1noc(NS(=O)(=O)c2ccc(NC(=O)c3ccc(OC(C)C)cc3)cc2)c1C | 13 | / | 14 | 54* | -2 | 3
COc1ccccc1CN(C(=O)c1ccco1)C(C(=O)NC1CCCC1)c1ccncc1 (stereo not given) | 10 | -2 | -4 | 10 | / | /
CCN(CC)S(=O)(=O)c1cc(NC(=O)COc2ccc(C#N)cc2OC)ccc1C | -9 | 12 | -25 | 24* | 12 | 29*
CC(OC(=O)CC(NC(=O)c1ccccc1Cl)c1ccccc1)C(=O)Nc1cccc(Cl)c1Cl (stereo not given) | -16 | 9 | -47 | 30* | 27* | 17*
O=C(NC(=S)NCc1ccc(F)cc1)c1ccccc1 | -13 | 6 | -17 | 23* | 4 | 3
CN(C(=O)CC1C(=O)NCCN1Cc1ccc(F)c(F)c1)C1CCOCC1 (stereo not given) | 5 | / | 16 | 0 | / | /
N#Cc1c(-c2ccc(Cl)cc2)ccn2nc(C3CCCCC3)nc12 | 1 | 2 | 7 | 1 | / | /
Cc1cc(C)cc(NC(=O)c2oc3ccccc3c2COc2ccccc2)c1 | -18 | -1 | -31 | 23* | 5 | 12
O=C(CCCN1C(=O)c2cccc3cccc(c23)C1=O)N1CCc2ccccc2C1 | -17 | 4 | -18 | 23* | 8 | 11
CCC(C)NS(=O)(=O)c1ccc(F)c(C(=O)Nc2c(F)cc(F)cc2Br)c1 (stereo not given) | 9 | / | 12 | 5 | / | /
CCCCC(=O)Nc1ccccc1N1CCN(c2ccccc2)CC1 | -20 | / | -20 | 24* | 20 | 30*
CCOC(=O)C(C)Sc1ncc(OC)c(Sc2ccc(Cl)cc2)n1 (stereo not given) | -22 | 17 | -11 | 8 | / | /
O=C(COC(=O)CCC(=O)c1ccc2c(c1)OCCO2)NCc1ccc2c(c1)OCO2 | -12 | 7 | -28 | 21* | 12 | 9
SMILES | NPY2 pot ag | NPY Y2 blocker | NPY1 pot ag | NPY-Y1 antag | NPY1 antag conf | NPY-Y2 antag ct
O=[N+]([O-])c1ccc(C2CCCC/C2=N\OCc2cccc(F)c2)c([N+](=O)[O-])c1 (stereo not given) | -12 | 0 | -37 | 31* | 11 | 11
COC(=O)c1cc(-c2cccc(OC)c2)on1 | -29 | 13 | -38 | 27* | 11 | 15
N#CC1=C(N)Oc2cc(N)ccc2C1c1cccnc1 (stereo not given) | 5 | 0 | 13 | -2 | / | /
Cc1cccc(NC(=O)c2cc(Cl)nc3ccccc23)c1 | -58 | 16 | -107 | 24* | 8 | 12
Cc1ccc(N(C(=O)c2ccccn2)C2(C(=O)NC3CCCC3)CCCCC2)cc1 | 9 | 2 | 17 | 9 | / | /
COCCCN1CCN(C2Cc3ccccc3Sc3ccc(Cl)cc32)CC1 (stereo not given) | -33 | 16 | -60 | 26* | 8 | 16
Nc1ccccc1C(=O)NNc1ncc(C(F)(F)F)cc1Cl | -28 | 5 | -80 | 21* | 5 | 8
CC1=C(C(=O)OCc2ccc3c(c2)OCO3)C(c2ccc(Cl)cc2)NC(=O)N1 (stereo not given) | -12 | 8 | -13 | -4 | / | /
O=C(c1ccc([N+](=O)[O-])cc1)N1CCN(Cc2ccccc2[N+](=O)[O-])CC1 | 4 | / | 15 | -4 | / | /
O=C(NCCCN1CCCC1=O)C1CCCO1 (stereo not given) | 4 | / | 9 | 0 | / | /
S=c1[nH]nc(COc2ccccc2)n1/N=C/c1ccncc1 | 4 | / | -1 | 11 | / | /
O=C(Cn1c2c(c(-c3ccccc3Cl)cc1=O)CCC2)NCCCN1CCOCC1 | -19 | / | 8 | / | / | /
COc1ccc(-n2nnnc2-c2cccc(OC)c2)cc1 | -15 | 5 | 0 | 24* | 4 | 29*
CCC/C=C(\CCC)C(NC(=O)OCC(C)C)c1ccc(C(=O)OC)cc1 (stereo not given) | -7 | 14 | -41 | 22* | 27* | 26*
O=C(NCC(c1cccnc1)N1CCN(c2ccc(F)cc2)CC1)C1CCCCC1 (stereo not given) | -3 | 2 | -4 | 66* | 2 | 2
CCC(=O)N1CCN(c2ccccc2NC(=O)COc2cccc(C)c2)CC1 | -3 | 12 | -56 | 20* | 11 | 12
CCN(CC)c1ccc2c(c1)OC(N)=C(C#N)C2c1cccnc1 (stereo not given) | -12 | 6 | -11 | 27* | 6 | 15
CCOc1cc(C2C3=C(CC(C)(C)CC3=O)Nc3n[nH]c(C)c32)ccc1O (stereo not given) | -10 | / | -16 | 42* | 26* | 40*
Cc1c(Cl)cnc(NC(=O)COC(=O)Cc2coc3ccc4ccccc4c23)c1Cl | -14 | 9 | -33 | 23* | 7 | 6
Nc1nnc(/C=C/c2ccccc2)s1 | -14 | / | 16 | 2 | / | /
C=CCOC(=O)/C(=C\c1ccc(OC)cc1)NC(=O)c1ccco1 | -10 | 3 | -1 | 89* | -2 | 4
O=C(NC1CCCC1)C(c1ccncc1)N(Cc1ccccc1)C(=O)Cc1cccs1 (stereo not given) | 3 | 8 | -7 | 21* | 4 | 6
CCCn1c(NC(=O)c2ccc(Cl)c(S(=O)(=O)N3CCCC3)c2)nc2ccccc21 | -38 | 11 | -74 | 22* | 13 | 22*
CCc1noc(C)c1C(=O)Nc1nc(-c2cc(C)ccc2C)c(C)s1 | -15 | 1 | 4 | -2 | / | /
Cc1ccc(Cl)cc1N1CCN(Cc2nnnn2Cc2ccco2)CC1 | -5 | 9 | -8 | 13 | / | /
COc1ccc(-c2nnc3sc(C4CCCCC4)nn23)cc1OC | -40 | 16 | -80 | 33* | 24* | 38*
Cc1ccsc1/C=N/n1c(-c2ccccn2)n[nH]c1=S | -2 | 3 | -14 | 9 | / | /
Cc1ccc(Nc2nc(N)nc(-c3oc4ccccc4c3C)n2)cc1 | -30 | / | -19 | 24* | 6 | 30*
